Screening data from PubChem.
Only some compounds are listed: those with a hit (about 4.1% of all), similar ones and a draw of the others.
KCNQ1 inh: inhibitors of human KCNQ1 channel, primary screen, cell-based, thallium flux, high-throughput; AID 2642, 2010; CHO-K1 KCNQ1, FluxOR thallium flux fluorescence; hits give high values; 310,000 compounds, 1.3% hits; B-score at 10 µM;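 active = compounds whose thallium flux B-score, printed positive for inhibition, exceeds three library SD while starting fluorescence stays within three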;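 also: channel opened by potassium depolarization with thallium stimulus after 20 min compound exposure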
KCNK9 block: KCNK9 potassium channel inhibitors, primary screen, HEK293 cells, thallium flux; 310,000 compounds, 1.2% hits; Potassium channel subfamily K member 9 (Homo sapiens), Q9NPC2; B-score at 10 µM; FluxOR thallium flux fluorescence; hits give low values;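 active = ratio B-score over 3 SD below the library mean, with starting fluorescence within 5 SD of its mean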;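 also: negative B-score means less thallium flux so channel inhibition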
KCNK3 block: human KCNK3 channel inhibitors, primary screen, CHO cells, FluxOR thallium flux, B-score | B-score at 10 µM | 340,000 compounds, 0.84% hits | FluxOR fluorescence; hits give low values;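 active = B-score under library mean minus 4 SD, starting fluorescence ratio at most library mean plus 5 SD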;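 also: more negative B-score means stronger inhibition of thallium flux through KCNK3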
Cl transport mod: KCC2 cotransporter modulators, thallium flux, primary screen, cell-based, HEK293 KCC2, FluoZin-2 fluorescence, MLSMR; B-score of Tl+ flux slope (higher = more flux/activation; lower = inhibition) at 10 µM; AID 1456, 2008; KCC2 cells, thallium flux FluoZin-2 fluorescence; Solute carrier family 12 member 5 (Homo sapiens), Q9H2X9; 190,000 compounds, 2.2% hits;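 active = thallium flux slope and its plate-corrected score both differing from the plate sample mean at a set confidence after two filtering rounds, in either direction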;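 also: slope of fluorescence scaled to starting intensity during 10 to 20 s after thallium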
hERG protect: hERG rescue from dofetilide block, primary screen, cell-based, CHO-hERG, FluxOR thallium flux, dofetilide IC70; Voltage-gated inwardly rectifying potassium channel KCNH2 (Homo sapiens), Q12809; dofetilide IC70 present; activation (rescue from dofetilide block), less the hit threshold, % at 10 µM; 310,000 compounds, 0.51% hits; AID 1511, 2009;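 active = activation above the mean of controls blocked by dofetilide plus 5 SD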;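 also: thallium influx through hERG after potassium depolarization seen as dye fluorescence rise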
KCNQ1 act: potentiators or activators of KCNQ1 channel, primary screen, cell-based, thallium flux, high-throughput | B-score at 10 µM | 310,000 compounds, 0.35% hits | Potassium voltage-gated channel subfamily KQT member 1 (Homo sapiens), P51787 | CHO-K1 KCNQ1, thallium flux FluxOR fluorescence; hits give high values;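 active = fluorescence ratio B-score, a plate-corrected score, at least three library SD, with initial intensity B-score within 5 SD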
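Material: CHO-K1 cells stably expressing KCNQ1. Medium: assay buffer for compound exposure, DMSO matched across wells. Reagent: K+/Tl+ depolarizing stimulus. Compound dosing: single-concentration screen. Times: 37 °C overnight plating, 90-min dark dye load, 20-min compound pretreatment. Technique: FluxOR Tl+ flux fluorescence.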
KCC2 secondary: KCC2 modulators in sodium-free buffer, confirmation, cell-based, HEK293 KCC2, thallium flux, secondary assay; shares compounds with Cl transport mod; FluoZin2 fluorescence; hits give high values; normalised thallium flux (F/F0 slope) at 10 µM; 3,700 compounds, 15% hits; AID 1713, 2009;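 active = thallium flux slope above the same plate's solvent-only control mean plus 3 SD; inconclusive = the two replicate wells disagree; inactive = no significant difference from solvent-only control wells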
KCC2 bumet counter: thallium flux persisting under bumetanide in KCC2 cells, confirmation, counter-screen for KCC2 modulator project, cell-based, HEK293 KCC2, FluoZin2, secondary assay 3. shares compounds with Cl transport mod. HEK293-KCC2 + bumetanide/ouabain; hits give high values. normalized thallium flux at 10 µM. 3,700 compounds, 49% hits;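 active = thallium entry rate above the same plate's blocked-transporter control wells by more than 3 SD; inconclusive = the two repeat wells disagree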;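 also: raw slope of fluorescence over initial fluorescence between 10 and 20 s after thallium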
KCC2 secondary2: KCC2 modulators without ouabain present, confirmation, cell-based, HEK293 KCC2, thallium flux, FluoZin2, secondary assay 2. 3,700 compounds, 23% hits. thallium flux FluoZin2 fluorescence; actives lie on both sides; F/F0 rise rate, 10–20 s post-thallium. shares compounds with Cl transport mod. normalized thallium flux at 10 µM. AID 1715, 2009;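 active = thallium flux slope more than 3 SD above or below the plate's solvent-only control mean, mostly below; inconclusive = the two repeat wells disagreed; inactive = no significant shift from solvent-only controls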;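 also: raw slope with 0.1% DMSO as baseline and bumetanide as block control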
HEK counter1: thallium flux modulation in parental HEK cells, confirmation, counter-screen for KCC2 modulator project, cell-based, counterscreen 1; shares compounds with Cl transport mod; HEK293 parental cells, thallium flux FluoZin2, ouabain; baseline-ratio fluorescence slope, 10–20 s after thallium; thallium flux rate (normalised fluorescence) at 10 µM; 3,700 compounds, 46% hits;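 active = thallium flux rate significantly above the same plate's solvent-only control wells, beyond their mean plus 3 SD; inconclusive = the two replicate wells gave conflicting results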
KCC2 retest ouab: KCC2 inhibitors and activators, ouabain retest, confirmation, HEK-KCC2 cells. shares compounds with Cl transport mod. 3,700 compounds, 48% hits. HEK293-KCC2, thallium flux FluoZin2 fluorescence; bidirectional: low = inhibitor, high = activator. raw Tl+ flux slope (below DMSO = inhibition, above = activation) at 10 µM;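 active = thallium flux slope beyond 3 SD from same-plate DMSO control mean in most replicates, usually higher, sometimes lower; inconclusive = repeat tests gave conflicting results; inactive = no significant difference from controls in most replicates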;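 also: slope of initial-normalized fluorescence between seconds 10 and 20 after thallium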
HEK293 Tl flux2: native HEK Tl+ uptake effects, second counter-screen – HEK cells, counterscreen 2, counter-screen for KCC2 modulator project, confirmation | 3,700 compounds, 33% hits | shares compounds with Cl transport mod | HEK293 parental, thallium flux FluoZin-2 fluorescence slope | thallium flux slope at 10 µM;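 active = thallium flux slope above the same plate's solvent-control mean plus 3 SD in both duplicate wells; inconclusive = duplicate wells that disagreed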;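 also: run without ouabain in cells lacking the KCC2 cotransporter; slope of fluorescence scaled to its starting value between 10 and 20 s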
* marks the source's active call; other numbers are inactive results.

How did CCC(CC)NC(=O)CN1CCN(S(=O)(=O)c2ccc(Br)s2)CC1 do in these assays?
KCNK3 block: inactive

Results for CC(C)(C)NC(=O)C(=O)NNC(=O)C12CC3CC(CC(C3)C1)C2 ?
KCNQ1 inh: inactive; KCNK9 block: inactive; KCNK3 block: inactive; Cl transport mod: 5.9*; hERG protect: -7; KCNQ1 act: inactive; KCC2 secondary: inconclusive; KCC2 bumet counter: 0.045*; KCC2 secondary2: 0.036*; HEK counter1: 0.029*; KCC2 retest ouab: 0.038*; HEK293 Tl flux2: 0.023*

How did Cc1ccc(NC(=S)NC(=O)c2c(-c3ccccc3Cl)noc2C)cc1 do in these assays?
KCNQ1 inh: inactive; KCNK9 block: inactive; KCNK3 block: inactive; Cl transport mod: 5.4*; hERG protect: -8; KCNQ1 act: inactive; KCC2 secondary: 0.0075; KCC2 bumet counter: 0.035*; KCC2 secondary2: 0.028; HEK counter1: 0.015*; KCC2 retest ouab: 0.037*; HEK293 Tl flux2: inconclusive

Results for CCOc1cc(C(=O)N2CCC3(CC2)NCCc2[nH]cnc23)cc(OCC)c1OCC ?
KCNQ1 inh: inactive; KCNK9 block: inactive; KCNK3 block: inactive; hERG protect: -4; KCNQ1 act: inactive

What do the screens show for `O=c1c2cc3c(cc2[nH]c(=S)n1Cc1ccco1)OCO3`?
KCNQ1 inh: inactive; KCNK9 block: inactive; KCNK3 block: inactive; Cl transport mod: 6.5*; hERG protect: -16; KCNQ1 act: inactive; KCC2 secondary: inconclusive; KCC2 bumet counter: 0.027*; KCC2 secondary2: 0.028; HEK counter1: 0.012*; KCC2 retest ouab: inconclusive; HEK293 Tl flux2: 0.01*

What do the screens show for `Cc1ccc(S(=O)(=O)N2CCN(C(=O)COC(=O)COc3ccc(Cl)cc3C)CC2)c(C)c1`?
KCNK3 block: inactive

How did COc1cc(C2Nc3ccccc3C(=O)N2c2ccc(Cl)cc2)c(Cl)cc1OCC(=O)O (centres undefined) do in these assays?
KCNQ1 inh: inactive; KCNK9 block: inactive; KCNK3 block: inactive; Cl transport mod: -0.51; hERG protect: -8; KCNQ1 act: inactive

What do the screens show for `CCOC(=O)c1cc(-c2ccc(Cl)cc2)nc2c1c(=O)[nH]c(=O)n2CCOC`?
KCNQ1 inh: inactive; KCNK9 block: inactive; KCNK3 block: inactive; Cl transport mod: 0.19; hERG protect: -8; KCNQ1 act: inactive
